High-throughput results: PubChem, Broad Institute
An excerpt weighted towards active compounds, which were near 3.1% of everything screened.
DENV2 CPE: inhibitors of DENV2 cytopathic effect, primary screen, cell-based, plate reader, single concentration | DENV2-infected cells, cytopathic effect rescue | CPE inhibition, % at 9.99 µM | actives 1.7% (n = 350,000) | AID 651640, 2012; in the data active = CPE inhibition above about 20%, passing the limit was not always enough; tested in BHK-21 cells;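 note: 0% = median of neutral control wells and 100% = median of positive control wells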
miR122 inh: miR-122 Renilla sensor signal increase in Huh7, primary screen, miR-122 inhibitor project, cell-based, single point, plate reader; actives 0.3% (n = 340,000); AID 602342, 2012; Huh7 miR-122 Renilla luciferase sensor, 48 h; neutral wells = 0, positive control = 100; activation (reporter increase), % at 12.5 µM;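 active = mean replicate activation score at least 90 and every replicate individually at or above 90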;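 note: higher luciferase means less miR-122 activity so hits act as miR-122 inhibitors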
Ecoli rRNA inh: reduced GFP signal of wild-type E. coli, primary screen, bacterial rRNA inhibitor project, GFP/RFP fluorescence, OD600, single point. E. coli WT GFP vs humanized-ribosome RFP mutants, 24 h; stronger effect = lower value; DMSO median 0, no signal -100. GFP signal change (wild-type ribosome), % (no concentration beside the values). actives 1.6% (n = 350,000);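 active = significant combined selectivity score with lowered wild-type GFP, culture density cut under 30%, mutant RFP and density less affected; inactive = any of these conditions unmet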
E-sel inducer: E-selectin induction in HUVECs, primary screen, imaging, HUVEC, immunofluorescence imaging, single point; activation, % at 7.58 µM; AID 686992, 2013; P16581; normalized: neutral wells 0, TNF-alpha wells 100; actives 0.37% (n = 260,000);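 active = mean E-selectin-positive cell signal at least 10% of the positive control, reached in at least 60% of replicates, without over 20% cell loss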
Target sequence (P16581 whole entry, looked up): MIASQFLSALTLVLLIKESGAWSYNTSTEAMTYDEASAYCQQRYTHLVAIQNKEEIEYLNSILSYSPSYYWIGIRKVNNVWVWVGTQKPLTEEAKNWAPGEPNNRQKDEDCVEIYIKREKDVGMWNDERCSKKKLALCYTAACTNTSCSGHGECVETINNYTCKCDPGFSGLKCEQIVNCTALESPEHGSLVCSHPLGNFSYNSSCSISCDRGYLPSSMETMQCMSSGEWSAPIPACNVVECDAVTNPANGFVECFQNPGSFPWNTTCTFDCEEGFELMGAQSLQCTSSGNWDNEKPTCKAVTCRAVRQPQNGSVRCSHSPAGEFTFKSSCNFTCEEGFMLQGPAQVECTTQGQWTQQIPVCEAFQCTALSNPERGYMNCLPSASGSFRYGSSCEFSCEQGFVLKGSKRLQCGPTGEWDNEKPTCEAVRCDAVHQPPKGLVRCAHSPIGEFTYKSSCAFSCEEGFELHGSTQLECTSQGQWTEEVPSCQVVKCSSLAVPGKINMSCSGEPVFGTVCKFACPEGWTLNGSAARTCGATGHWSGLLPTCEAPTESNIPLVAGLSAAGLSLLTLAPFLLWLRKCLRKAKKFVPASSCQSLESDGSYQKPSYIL
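System: HUVEC / Compound: single concentration / Signal: immunofluorescence imaging / Read-out: percent E-selectin-positive cells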
Cneo AK release: Cryptococcus neoformans cell lysis inducers, primary screen, AK release luminescence, single concentration; C. neoformans lysis, adenylate kinase release luminescence, 4 h; normalised: neutral wells 0, clomiphene wells 100; lysis activity, % at 15 µM; actives 0.2% (n = 360,000); AID 651654, 2012;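 active = mean lysis activity across replicates of at least 80%, whatever share of replicates individually reach that level; inactive = mean lysis activity below 80%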
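Material: C. neoformans cells; Schedule: 4 h static compound exposure, 37 °C, read 1 h post-reagent; Measured by: adenylate kinase release luminescence; Read-out: signal increase indicating cell lysis; Controls: Clomiphene as positive lysis control.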
Numbers without * were called inactive; [ ] = dose if it differs, or a comment.

Screening CO[C@H]1CN(C)C(=O)c2ccc(NC(=O)c3cccc(F)c3)cc2OC[C@H](C)N(C)C[C@@H]1C returned DENV2 CPE 4.7, Ecoli rRNA inh 0.7 and E-sel inducer 0.1.
`COc1cccc(C#Cc2ccc([C@H]3[C@@H](CO)N4C(=O)CN(C(C)=O)C[C@H]34)cc2)c1` gave DENV2 CPE 10.2, Ecoli rRNA inh 3.2 and E-sel inducer 0.1.
For COc1ccccc1CC(=O)NCCc1ccccc1 the results were DENV2 CPE 3.1, miR122 inh 4.2, Ecoli rRNA inh 21.1 and Cneo AK release -1.5.
Screening O=C(Nc1ccc2nc3n(c(=O)c2c1)CCCCC3)c1c(F)ccc([N+](=O)[O-])c1F returned DENV2 CPE -0.6, miR122 inh 66.9, Ecoli rRNA inh -22.2* and Cneo AK release -1.3.
For COc1ccc(C(=O)Nc2ccc3[nH]ccc3c2)cc1OC the results were DENV2 CPE 7.1, miR122 inh 2.8, Ecoli rRNA inh -9.8 and Cneo AK release -9.6.
C/C=C/c1cnc2c(c1)C(=O)N([C@@H](C)CO)C[C@@H](C)[C@@H](CN(C)Cc1cccc(C(=O)O)c1)O2 was read as miR122 inh -11.0[16.7 µM], Ecoli rRNA inh 1.8 and E-sel inducer 1.2.
For COC(=O)C[C@H]1C[C@@H]2c3cc(NC(=O)Nc4ccc(OC)cc4)ccc3O[C@@H]2[C@@H](CO)O1 the results were DENV2 CPE -4.1, miR122 inh -0.5[16.7 µM], Ecoli rRNA inh -5.8, E-sel inducer -0.1 and Cneo AK release 0.3.
`CCC(=O)N1CC2(CN(Cc3ccc(F)cc3)C2)c2c(n(C)c3cc(OC)ccc23)[C@@H]1CO` gave DENV2 CPE 21.4*, Ecoli rRNA inh -4.2 and E-sel inducer 0.0.
CN(C)C1=NCC(CSC(=N)N)S1 (stereo not drawn) was read as miR122 inh 0.6, Ecoli rRNA inh -36.8*, E-sel inducer 6.3 and Cneo AK release -0.2.
For Cc1ccc(CN2C(=O)C(C)(C)Oc3ccc(C(=O)N4CCCCC4)cc32)cc1 the results were miR122 inh 317.8* and Cneo AK release 1.1.
For O=S(=O)(c1ccc(-c2ccccc2)cc1)N1[C@@H]2CNC[C@H]1C2c1ccc(-c2ccccc2)cc1 (stereo partly drawn) the results were Ecoli rRNA inh 4.9.
`Cc1ccccc1N=C(NO)c1nonc1N` gave DENV2 CPE 9.3, Ecoli rRNA inh -29.2* and E-sel inducer -1.6.
Screening Cc1noc(C)c1NC(=O)N(C)C[C@H]1Oc2c(NC(=O)Nc3ccc(C(F)(F)F)cc3)cccc2C(=O)N([C@@H](C)CO)C[C@@H]1C returned DENV2 CPE 26.7*, miR122 inh -4.7[16.7 µM], Ecoli rRNA inh -1.9, E-sel inducer -0.3 and Cneo AK release 52.3.
`CCCCOC(=O)CCN1C(=O)/C(=C2\SC(=S)N(CCC(=O)OCCCC)C2=O)SC1=S` gave DENV2 CPE 75.0*, miR122 inh -5.3, Ecoli rRNA inh 6.2 and Cneo AK release -3.1.
For O=C(NCCN1CCCC1)[C@H]1N[C@H]2c3ccc(-c4ccccc4)c(=O)n3C[C@H]2[C@@H]1CO the results were DENV2 CPE 85.0*, miR122 inh 5.3[16.7 µM], Ecoli rRNA inh 2.0, E-sel inducer -0.3 and Cneo AK release -2.8.
`CCCC/C=C/C(NC(=O)CCc1ccccc1)c1ccccc1` (stereo not drawn) gave DENV2 CPE 12.3, miR122 inh -3.7, Ecoli rRNA inh -1.4 and Cneo AK release 0.1.
Screening C[C@H]1CN([C@@H](C)CO)C(=O)Cc2cc(NS(=O)(=O)c3cn(C)cn3)ccc2O[C@H]1CN(C)CC1CCCCC1 returned miR122 inh -2.7[16.7 µM], Ecoli rRNA inh 3.9 and E-sel inducer -0.1.
Screening Cc1cc(C(C)(C)C)cc(S(=O)(=O)Nc2cccc(C(=O)O)c2)c1C returned DENV2 CPE 2.9, miR122 inh 29.0, Ecoli rRNA inh -21.9 and Cneo AK release -0.8.
For COc1cccc(-c2ccc([C@H]3[C@@H](CO)N4C(=O)CN(C(=O)CN5CCOCC5)C[C@@H]34)cc2)c1 the results were DENV2 CPE -6.5, Ecoli rRNA inh 1.4 and E-sel inducer -0.4.
`Cc1cc(C)c2nc(NC(=O)c3ccc4c(=O)n5c(nc4c3)CCCCC5)sc2c1` gave DENV2 CPE -6.2, Ecoli rRNA inh -2.3 and E-sel inducer 34.5*.
Screening COC(=O)C1=C2CC[C@H](CO)NC(=O)N[C@H](Cc3ccccc3)C(=O)NCc3cn(nn3)C[C@H](Cc3ccccc3)NC(=O)c3oc(c(C(=O)OC)c3C(=O)OC)CC[C@H](CO)NC(=O)N[C@H](Cc3ccccc3)C(=O)NCc3cn(nn3)C[C@H](Cc3ccccc3)NC(=O)C(=C1C(=O)OC)O2 returned DENV2 CPE -3.8 and Cneo AK release 4.7.
C/C=C/c1cccc(-c2nc(C(=O)NCCC)cc3c2[C@H](CCO)N([S@@](=O)C(C)(C)C)C3)c1 was read as DENV2 CPE 6.2, Ecoli rRNA inh -8.1 and E-sel inducer 0.1.
Screening COc1ccc(N2CCN(c3cc(C(=O)NC4CCCCC4)ncn3)CC2)cc1OC returned DENV2 CPE 22.2*, miR122 inh -4.9, Ecoli rRNA inh -4.7, E-sel inducer 0.1 and Cneo AK release -0.5.
For CNC[C@H]1Oc2ccc(N(C)C)cc2C(=O)N([C@@H](C)CO)C[C@H]1C the results were DENV2 CPE -3.0, miR122 inh -3.8[16.7 µM], Ecoli rRNA inh -1.6, E-sel inducer 129.1* and Cneo AK release -2.3.
`O=C(O)C[C@H]1CC[C@@H](NC(=O)Nc2ccccc2)[C@@H](CO)O1` gave DENV2 CPE 11.8, Ecoli rRNA inh 1.1, E-sel inducer -0.6 and Cneo AK release 16.9.
For COC(=O)[C@]12CCCCC=C1N(Cc1cccc3ccccc13)C(=O)[C@H](CC(=O)N1CCSCC1)C2 the results were DENV2 CPE 32.1*, Ecoli rRNA inh -3.0 and E-sel inducer 0.1.
